Each structure is given as a SMILES string. Calls of active or inactive are those of the source. No cut-off for these calls is given here.

Experiment [1] has as its system K562. Description: Downregulation of MMP2 protein expression in human K562 cells assessed as MMP2 positive population at 2.5 uM after 48 hrs by FITC staining based flow cytometry (reference value: 98.4%). For orientation: Flow cytometry measures light scatter and fluorescence of single cells or particles in a stream.
Experiment [2] has as its system K562. Briefly: Cell cycle arrest in human K562 cells assessed as accumulation at sub-G1 phase at 5 uM after 24 hrs by propidium iodide staining based flow cytometry (reference value: 1%).
In experiment [3] the test system is K562. Description: Downregulation of MMP2 protein expression in human K562 cells up to 10 uM after 48 hrs by Western blot method. It counts as functional, cell-based. In outline: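 K562 cells (~2×10^6) grown 48 h, then treated. Lysed on ice in Tris-HCl pH 7.5 buffer with CHAPS and glycerol. 50 µg protein run on 12% SDS-PAGE (15% for β-tubulin) and blotted to PVDF. Probed with anti-MMP-2 and anti-β-tubulin (1:1000) overnight at 4 °C, then ALKP secondary antibody and DAB development. Band intensity normalised to β-tubulin; mean ± SD.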
On the technique in general: In western blotting, separated proteins are transferred to a membrane and probed.

Experiment [4] concerns K562. Description: Cell cycle arrest in human K562 cells assessed as accumulation at G2/M-phase at 2.5 uM after 24 hrs by propidium iodide staining based flow cytometry (reference value: 35.3%).
Experiment [5] relates to K562. Briefly: Cell cycle arrest in human K562 cells assessed as accumulation at sub-G1 phase at 2.5 uM after 24 hrs by propidium iodide staining based flow cytometry (reference value: 1%).
For experiment [6], the system named is K562. Briefly: Cell cycle arrest in human K562 cells assessed as accumulation at G1/S-phase at 2.5 uM after 24 hrs by propidium iodide staining based flow cytometry (reference value: 21.8%).
In experiment [7] the test system is K562. Briefly: Cytotoxicity against human K562 cells assessed as reduction in cell viability after 48 hrs by MTT assay. The settings on record: K562, 48 h. The experiment is classed as functional, cell-based. In outline: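 A549, MDA-MB-231, K562, U937 and PBMC (PBMC from healthy donors) seeded at 1×10^3 cells/well and left 24 h, then exposed to compounds for 48 h at 37 °C, 5% CO2. Adherent lines were grown in DMEM, the others in RPMI-1640 with 10% heat-inactivated FBS. MTT read-out; viability expressed as % of untreated control. IC50 taken as the concentration giving 50% viability loss.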
In general terms: Tetrazolium assays rely on reduction of a dye to a coloured formazan, in cell work by metabolically active cells.

Experiment [8] concerns K562. Briefly: Induction of apoptosis in human K562 cells assessed as early apoptotic cells at 5 uM after 48 hrs by Annexin V-FITC/propidium iodide staining based flow cytometry (reference value: 9.6%). The experiment is classed as functional.
The target of experiment [9] is Macrophage metalloelastase (Homo sapiens, UniProt P39900). Briefly: Inhibition of recombinant human MMP12 (Phe99 to Leu271 residues) expressed in Escherichia coli using Ac-Pro-Leu-Gly-S-Leu-Leu-Gly-OEt as substrate after 1 hr measured at 1 min time interval for 30 mins by microplate photometric method. In outline:
(§1)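 Commercial MMP kits; compound preincubated with enzyme before chromogenic substrate was added. Reactions at 37 °C for 1 h, with at least six inhibitor concentrations in triplicate. Absorbance at 410 nm read every 1 min for 30 min. NNGH used as reference inhibitor. IC50 taken from semi-logarithmic dose-response plots.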

In experiment [10] the test system is K562. Briefly: Induction of apoptosis in human K562 cells assessed as live cells at 2.5 uM after 48 hrs by Annexin V-FITC/propidium iodide staining based flow cytometry (reference value: 90.1%). It counts as functional.
Experiment [11] deals with K562. Briefly: Induction of apoptosis in human K562 cells assessed as increase in late apoptotic cells at 2.5 to 10 uM after 48 hrs by Annexin V-FITC/propidium iodide staining based flow cytometry relative to control. The experiment is classed as functional.
For experiment [12], the target named is 72 kDa type IV collagenase (Homo sapiens, UniProt P08253). Description: Inhibition of recombinant human MMP2 (Tyr110 to Asp452 residues) using Ac-Pro-Leu-Gly-S-Leu-Leu-Gly-OEt as substrate after 1 hr measured at 1 min time interval for 30 mins by microplate photometric method. Put shortly: as §1
The test system of experiment [13] is K562. Briefly: Downregulation of MMP2 protein expression in human K562 cells assessed as MMP2 negative population at 5 uM after 48 hrs by FITC staining based flow cytometry (reference value: 1.6%).
For experiment [14], the system named is K562. Description: Induction of apoptosis in human K562 cells assessed as necrotic cells at 10 uM after 48 hrs by Annexin V-FITC/propidium iodide staining based flow cytometry (reference value: 0%). The experiment is classed as functional.
The subject of experiment [15] is K562. Briefly: Cell cycle arrest in human K562 cells assessed as accumulation at G2/M-phase at 10 uM after 24 hrs by propidium iodide staining based flow cytometry (reference value: 35.3%).
Experiment [16] has as its system K562. Description: Cell cycle arrest in human K562 cells assessed as accumulation at G1-phase at 10 uM after 48 hrs by propidium iodide staining based flow cytometry (reference value: 27.5%). It counts as functional.
For experiment [17], the system named is K562. Description: Induction of apoptosis in human K562 cells assessed as live cells at 5 uM after 48 hrs by Annexin V-FITC/propidium iodide staining based flow cytometry (reference value: 90.1%). It counts as functional.
The test system of experiment [18] is K562. Description: Downregulation of MMP2 protein expression in human K562 cells assessed as MMP2 positive population at 5 uM after 48 hrs by FITC staining based flow cytometry (reference value: 98.4%).
In experiment [19] the test system is K562. Description: Induction of apoptosis in human K562 cells assessed as late apoptotic cells at 10 uM after 48 hrs by Annexin V-FITC/propidium iodide staining based flow cytometry (reference value: 0.3%). The experiment is classed as functional.
Experiment [20] has as its system K562. Briefly: Induction of apoptosis in human K562 cells assessed as necrotic cells at 2.5 uM after 48 hrs by Annexin V-FITC/propidium iodide staining based flow cytometry (reference value: 0%). It counts as functional.
For experiment [21], the system named is K562. Briefly: Downregulation of MMP2 protein expression in human K562 cells assessed as MMP2 negative population at 10 uM after 48 hrs by FITC staining based flow cytometry (reference value: 1.6%).
Experiment [22] concerns K562. Description: Anti-invasive activity against human K562 cells after 24 hrs by CyQuantGR dye based fluorimetric QCM EC matrix assay. It counts as functional, cell-based. In outline:
(§2)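 K562 cells (1X10^6 cells/ml) starved overnight in FBS-free medium, then placed in inserts in FBS-free medium with 5% BSA, with 5% FBS medium below as chemoattractant. Treated at 2.5, 5 and 10 μM in triplicate for 24 h alongside an untreated control. Invaded cells were detached, stained with CyQuantGR and read by fluorescence (ex 480/em 520 nm). Results given as % of control, mean ± SD.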

Experiment [23] concerns K562. Briefly: Anti-invasive activity against human K562 cells at 10 uM after 24 hrs by CyQuantGR dye based fluorimetric QCM EC matrix assay relative to control. The experiment is classed as functional. The settings on record: K562, 24 h. In outline:
as §2

For experiment [24], the target named is Matrix metalloproteinase-14 (Homo sapiens, UniProt P50281). Briefly: Inhibition of recombinant human MMP14 (Tyr112 to Arg298 residues) expressed in Escherichia coli using Ac-Pro-Leu-Gly-S-Leu-Leu-Gly-OEt as substrate after 1 hr measured at 1 min time interval for 30 mins by microplate photometric method. In outline:
as §1

72 kDa type IV collagenase, sequence (P08253 whole entry): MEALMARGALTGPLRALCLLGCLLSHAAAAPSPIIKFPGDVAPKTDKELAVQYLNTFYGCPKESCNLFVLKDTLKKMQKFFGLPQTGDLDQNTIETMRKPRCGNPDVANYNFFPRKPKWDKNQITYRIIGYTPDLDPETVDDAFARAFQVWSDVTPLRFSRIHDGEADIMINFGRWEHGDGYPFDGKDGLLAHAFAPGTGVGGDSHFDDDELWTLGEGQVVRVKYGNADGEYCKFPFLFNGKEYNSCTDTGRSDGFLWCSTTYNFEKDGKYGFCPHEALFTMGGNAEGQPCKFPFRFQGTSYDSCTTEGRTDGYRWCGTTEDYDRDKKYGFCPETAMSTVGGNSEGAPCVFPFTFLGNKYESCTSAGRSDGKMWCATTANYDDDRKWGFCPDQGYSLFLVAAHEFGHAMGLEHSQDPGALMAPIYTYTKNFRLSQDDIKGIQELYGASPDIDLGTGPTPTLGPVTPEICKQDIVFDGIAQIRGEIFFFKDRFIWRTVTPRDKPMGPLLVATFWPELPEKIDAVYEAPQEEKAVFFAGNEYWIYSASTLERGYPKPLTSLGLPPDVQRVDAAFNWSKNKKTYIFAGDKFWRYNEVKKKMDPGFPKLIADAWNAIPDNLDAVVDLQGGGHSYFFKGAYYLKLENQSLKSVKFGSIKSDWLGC
Macrophage metalloelastase, sequence (P39900 whole entry): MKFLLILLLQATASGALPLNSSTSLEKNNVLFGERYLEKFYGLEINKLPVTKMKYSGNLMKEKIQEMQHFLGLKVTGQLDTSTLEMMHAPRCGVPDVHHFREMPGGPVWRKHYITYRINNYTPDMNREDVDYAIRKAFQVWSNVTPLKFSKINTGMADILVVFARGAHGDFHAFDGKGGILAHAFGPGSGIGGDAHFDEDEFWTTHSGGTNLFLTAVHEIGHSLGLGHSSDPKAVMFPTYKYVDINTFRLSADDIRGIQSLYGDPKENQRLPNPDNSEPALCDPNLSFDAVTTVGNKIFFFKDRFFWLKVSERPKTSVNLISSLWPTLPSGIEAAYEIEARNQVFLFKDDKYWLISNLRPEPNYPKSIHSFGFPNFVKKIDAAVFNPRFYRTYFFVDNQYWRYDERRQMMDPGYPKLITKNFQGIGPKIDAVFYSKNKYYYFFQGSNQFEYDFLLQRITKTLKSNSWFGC

A word on the IC50: it is the concentration that inhibits the measured activity by half. As a reminder, the inhibition is the drop in the measured response relative to a control, in per cent. In the case of `CCCCCNC(=O)CC[C@H](NS(=O)(=O)c1ccc([N+](=O)[O-])cc1)C(=O)O`, the Activity in [1] worked out at 26.3%; in experiment [2], 2.4%; in [4], 36%; in experiment [5], 1.4%; in experiment [6], 20%; in experiment [8], 15.4%. The Activity in [10] was 73.5%; in experiment [13] it was 81.1%; in [14], 0.4%; in experiment [15], 23.1%; in experiment [16], 39.8%; in experiment [17], 76%. Further, the Activity in [18] is 18.9%; in experiment [19], 10.3%; in experiment [20], 0.5%; in experiment [21], 84.4%; in experiment [22], “Dose-dependent effect”. The result in experiment [3] was Active. Moreover, the IC50 in [7] came to 17.9 µM; in [9], 493 µM; in [12] it was 4.8 µM; in experiment [24], 436 µM. Moreover, in experiment [11], the “fold change (FC)” value is “<=300”. In [23], this compound gave an inhibition at 10 µM of 24.1%.
